The values below come from ChEMBL document CHEMBL4017537, “Discovery of a Potent and Specific M. tuberculosis Leucyl-tRNA Synthetase Inhibitor: (S)-3-(Aminomethyl)-4-chloro-7-(2-hydroxyethoxy)benzo[c][1,2]oxaborol-1(3H)-ol (GSK656)” (J Med Chem, 2017).

Molecules are shown by their SMILES.

Data set [1] is described as follows: Clearance in C57BL/6 mouse at 28.5 mg/kg, iv administered as single dose measured up to 8 hrs by LC-MS/MS analysis. Format: ADME, organism-based. The conditions noted are these: in vivo.
Data set [2] in a line: Half life in C57BL/6 mouse at 28.5 mg/kg, iv administered as single dose measured up to 8 hrs by LC-MS/MS analysis. Type of data set: ADME, organism-based. The conditions noted are these: in vivo.
The test system of data set [3] is Mus musculus. In words: Toxicity in mouse at 150 mg/kg. Type of data set: organism-based. The conditions noted are these: in vivo. In short, it runs like this: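 Maximum single tolerated dose study: healthy mice each got one dose, and tolerability was judged across escalating dose levels.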
For data set [4], the system named is Mus musculus. The data set is described as follows: Toxicity in mouse at 50 mg/kg, qd. Format: organism-based. The conditions noted are these: in vivo.
The test system of data set [5] is Mus musculus. The data set is described as follows: Dose normalized AUC (0 to infinity) in C57BL/6 mouse at 28.5 mg/kg, iv administered as single dose measured up to 8 hrs by LC-MS/MS analysis. Type of data set: ADME, organism-based. The conditions noted are these: in vivo.
Data set [6] deals with Mus musculus. In words: Dose normalized AUC (0 to 24 hrs) in C57BL/6 mouse at 26.1 mg/kg administered as single dose via oral gavage by LC-MS/MS analysis. Format: ADME, organism-based. The conditions noted are these: in vivo.
Data set [7] is described as follows: AUC (0 to infinity) in C57BL/6 mouse at 28.5 mg/kg, iv administered as single dose measured up to 8 hrs by LC-MS/MS analysis. The conditions noted are these: in vivo. Type of data set: ADME, organism-based. Details: dose 28.5 mg/kg, time infinity, route intravenous.
A short description of data set [8]: AUC (0 to 24 hrs) in CD-1 mouse at 30 mg/kg administered via oral gavage by LC-MS/MS analysis. Format: ADME, organism-based. On the set-up: dose 30 mg/kg, time < 24 hr, route oral. The conditions noted are these: in vivo.
A short description of data set [9]: Oral bioavailability in CD-1 mouse at 30 mg/kg administered via gavage after 24 hrs by LC-MS/MS analysis. Type of data set: ADME, organism-based. The conditions noted are these: in vivo.
Data set [10] in a line: AUC (0 to 24 hrs) in C57BL/6 mouse at 26.1 mg/kg administered as single dose via oral gavage by LC-MS/MS analysis. Format: ADME, organism-based. The conditions noted are these: in vivo. Details: dose 26.1 mg/kg, time < 24 hr, route oral.
Data set [11] is described as follows: Cmax in C57BL/6 mouse at 26.1 mg/kg administered as single dose via oral gavage measured up to 24 hrs by LC-MS/MS analysis. The conditions noted are these: in vivo. Format: ADME, organism-based. Details: dose 26.1 mg/kg, route oral.
A short description of data set [12]: Oral bioavailability in C57BL/6 mouse at 26.1 mg/kg administered as single dose via gavage measured up to 24 hrs by LC-MS/MS analysis. Format: ADME, organism-based. The conditions noted are these: in vivo.
Data set [13] in a line: Tmax in C57BL/6 mouse at 26.1 mg/kg administered as single dose via oral gavage measured up to 24 hrs by LC-MS/MS analysis. The conditions noted are these: in vivo. Type of data set: ADME, organism-based.
Data set [14] in a line: Volume of distribution at steady state in CD-1 mouse at 30 mg/kg, iv after 24 hrs by LC-MS/MS analysis. The conditions noted are these: in vivo, read-out: Vdss. Type of data set: ADME, organism-based.
Data set [15] deals with Mycobacterium tuberculosis. In words: Antimicrobial activity against Mycobacterium tuberculosis H37Rv infected in C57BL/6J mouse assessed as bacterial load in lungs at 0.1 mg/kg qd administered for 8 consecutive weeks starting from 6 weeks post infection measured 24 hrs post last dose (reference value: 6.4 +/- 0.3 log10CFU). Type of data set: functional. In short, it runs like this: (§1)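 C57BL/6J mice infected intratracheally with ~10² CFU M. tuberculosis H37Rv. Dosed QD, 7 days/week, for 8 weeks starting 6 weeks post-infection; killed ≥24 h after last dose. Lung homogenates plated on 7H11/10% OADC for 21 days at 37 °C. n = 3 per dose group, 7 for controls; mean (SD); ANOVA with Dunnett's test versus 14-week untreated.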

Data set [16] relates to Mus musculus. In words: Dose normalized AUC (0 to 24 hrs) in C57BL/6 mouse at 30 mg/kg administered as single dose via oral gavage by LC-MS/MS analysis. Type of data set: ADME, organism-based. The conditions noted are these: in vivo.
The test system of data set [17] is Mycobacterium tuberculosis. The data set is described as follows: Antimicrobial activity against Mycobacterium tuberculosis H37Rv infected in C57BL/6J mouse assessed as log reduction in bacterial load in lungs administered qd for 8 consecutive weeks starting from 6 weeks post infection measured 24 hrs post last dose. Format: functional. The procedure, abridged:
as §1

The nature of data set [18]: Tmax in C57BL/6 mouse at 30 mg/kg administered as single dose via oral gavage measured up to 24 hrs by LC-MS/MS analysis. Type of data set: ADME, organism-based. The conditions noted are these: in vivo. In short, it runs like this: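 C57BL/6 female mice (18−20 g) got one oral gavage dose of 30 mg/kg in 1% methylcellulose. Peripheral whole blood was sampled from 15 min to 24 h postdose, n = 3 mice per time point, and drug concentrations were measured in blood.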

A short description of data set [19]: Toxicity in mouse administered qd. The conditions noted are these: in vivo.
In data set [20] the test system is Mycobacterium tuberculosis. The data set is described as follows: Antimicrobial activity against Mycobacterium tuberculosis H37Rv infected in C57BL/6J mouse assessed as bacterial load in lungs at 3 mg/kg qd administered for 8 consecutive weeks starting from 6 weeks post infection measured 24 hrs post last dose (reference value: 6.4 +/- 0.3 log10CFU). Format: functional. The procedure, abridged: as §1

The nature of data set [21]: AUC (0 to 24 hrs) in C57BL/6 mouse at 30 mg/kg administered as single dose via oral gavage by LC-MS/MS analysis. Format: ADME, organism-based. On the set-up: time < 24 hr, dose 30 mg/kg, route oral. The conditions noted are these: in vivo.
In data set [22] the test system is Mycobacterium tuberculosis. The data set is described as follows: Antimicrobial activity against Mycobacterium tuberculosis H37Rv infected in C57BL/6J mouse assessed as bacterial load in lungs at 10 mg/kg qd administered for 8 consecutive weeks starting from 6 weeks post infection measured 24 hrs post last dose (reference value: 6.4 +/- 0.3 log10CFU). Type of data set: functional. In short, it runs like this:
as §1

Data set [23] addresses Leucine--tRNA ligase, cytoplasmic (Homo sapiens, UniProt Q9P2J5). The data set is described as follows: Inhibition of human N-terminal 6His-tagged cytoplasmic LeuRS expressed in Escherichia coli BL21(DE3) assessed as […] after 20 mins by liquid scintillation counting analysis.
Data set [24] can be described thus: Toxicity in mouse. Format: organism-based. The conditions noted are these: in vivo.
A short description of data set [25]: Volume of distribution at steady state in C57BL/6 mouse at 5.5 mg/kg, iv administered as single dose measured up to 24 hrs by LC-MS/MS analysis. Type of data set: ADME, organism-based. The conditions noted are these: in vivo, read-out: Vdss. The procedure, abridged: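 C57BL/6 female mice (18−20 g) got one intravenous dose in saline. Whole blood (15 μL) was taken by lateral tail-vein puncture from each of 3 mice at 5, 15 and 30 min and at 1, 2, 4, 8 and 24 h postdose, and drug concentrations were measured in peripheral blood.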

Data set [26] relates to Mycobacterium tuberculosis. In words: Antimicrobial activity against Mycobacterium tuberculosis H37Rv infected in C57BL/6J mouse assessed as bacterial load in lungs at 0.3 mg/kg qd administered for 8 consecutive weeks starting from 6 weeks post infection measured 24 hrs post last dose (reference value: 6.4 +/- 0.3 log10CFU). Format: functional. The procedure, abridged: as §1

A short description of data set [27]: AUC (0 to infinity) in C57BL/6 mouse at 5.5 mg/kg, iv administered as single dose measured up to 24 hrs by LC-MS/MS analysis. Format: ADME, organism-based. Details: dose 5.5 mg/kg, time infinity, route intravenous. The conditions noted are these: in vivo.
Data set [28] in a line: Oral bioavailability in C57BL/6 mouse at 30 mg/kg administered as single dose via gavage measured up to 24 hrs by LC-MS/MS analysis. Type of data set: ADME, organism-based. The conditions noted are these: in vivo.
Data set [29] has as its system Mycobacterium tuberculosis. In words: Antimicrobial activity against Mycobacterium tuberculosis H37Rv infected in C57BL/6J mouse assessed as bacterial load in lungs at 1 mg/kg qd administered for 8 consecutive weeks starting from 6 weeks post infection measured 24 hrs post last dose (reference value: 6.4 +/- 0.3 log10CFU). Format: functional. In short, it runs like this:
as §1

Data set [30] has as its system Mycobacterium tuberculosis. The data set is described as follows: Antimicrobial activity against Mycobacterium tuberculosis H37Rv infected in C57BL/6J mouse assessed as bacterial load in lungs at 30 mg/kg qd administered for 8 consecutive weeks starting from 6 weeks post infection measured 24 hrs post last dose (reference value: 6.4 +/- 0.3 log10CFU). Format: functional. The procedure, abridged:
as §1

A short description of data set [31]: Cmax in C57BL/6 mouse at 30 mg/kg administered as single dose via oral gavage measured up to 24 hrs by LC-MS/MS analysis. Type of data set: ADME, organism-based. On the set-up: dose 30 mg/kg, route oral. The conditions noted are these: in vivo.

Sequence of Leucine--tRNA ligase, cytoplasmic (Q9P2J5 whole entry): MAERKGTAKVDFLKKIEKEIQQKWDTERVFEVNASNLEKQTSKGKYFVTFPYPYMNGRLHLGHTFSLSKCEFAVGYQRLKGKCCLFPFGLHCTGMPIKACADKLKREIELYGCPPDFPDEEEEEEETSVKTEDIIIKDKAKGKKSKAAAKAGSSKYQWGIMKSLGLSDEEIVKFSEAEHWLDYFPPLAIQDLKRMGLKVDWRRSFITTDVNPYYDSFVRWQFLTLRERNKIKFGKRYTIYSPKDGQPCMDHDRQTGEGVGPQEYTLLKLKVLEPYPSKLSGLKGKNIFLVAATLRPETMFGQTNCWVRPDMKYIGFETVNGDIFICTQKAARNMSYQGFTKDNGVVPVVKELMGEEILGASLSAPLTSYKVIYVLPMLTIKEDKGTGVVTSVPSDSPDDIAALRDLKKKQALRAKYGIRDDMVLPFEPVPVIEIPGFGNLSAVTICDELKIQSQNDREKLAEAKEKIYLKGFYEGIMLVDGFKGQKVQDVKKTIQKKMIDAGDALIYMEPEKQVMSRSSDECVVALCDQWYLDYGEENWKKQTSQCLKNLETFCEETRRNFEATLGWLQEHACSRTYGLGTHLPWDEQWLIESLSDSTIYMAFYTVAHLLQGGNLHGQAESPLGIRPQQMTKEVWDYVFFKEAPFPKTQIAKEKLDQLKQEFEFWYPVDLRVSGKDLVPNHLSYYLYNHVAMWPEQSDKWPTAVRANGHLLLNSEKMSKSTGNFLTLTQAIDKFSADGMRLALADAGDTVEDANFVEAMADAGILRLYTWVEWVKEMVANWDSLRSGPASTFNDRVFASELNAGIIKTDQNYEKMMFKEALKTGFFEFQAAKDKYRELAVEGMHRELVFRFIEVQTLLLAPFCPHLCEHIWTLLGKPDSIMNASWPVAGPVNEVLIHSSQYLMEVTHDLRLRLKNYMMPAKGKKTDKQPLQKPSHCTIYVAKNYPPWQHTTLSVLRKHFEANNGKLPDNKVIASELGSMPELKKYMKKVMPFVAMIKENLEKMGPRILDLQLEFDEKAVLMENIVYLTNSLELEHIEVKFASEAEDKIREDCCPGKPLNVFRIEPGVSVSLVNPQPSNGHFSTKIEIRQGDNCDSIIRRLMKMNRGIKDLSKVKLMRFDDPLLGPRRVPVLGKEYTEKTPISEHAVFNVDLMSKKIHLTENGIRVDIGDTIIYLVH

For `CCOc1ccc(Br)c2c1B(O)O[C@@H]2CN`, the clearance (commonly the rate of elimination divided by the concentration) in [1] is 6.6 mL/min/kg. For the same molecule, the half-life – broadly, the time needed for the level to fall by half in the phase considered – in data set [2] was 186 min. Also, the Activity result with Mus musculus [3] and in the data set on Mus musculus [4] was “Toxic” in each case. The AUC/dose came to 2.54 µg·h/mL/mg/kg with Mus musculus [5] and 2.98 µg·h/mL in the data set on Mus musculus [6]. Besides, the area under the curve AUC(0-inf) – broadly, the area under the concentration-time curve extrapolated to infinity – in data set [7] worked out at 72300 ng·h/mL. The AUC(0-t) (in general, the area under the concentration-time curve up to a stated or last time point) at 24 h in data set [8] came out at 57600 ng·h/mL; in data set [10], 77900 ng·h/mL. Further, the bioavailability in data set [9] and in [12] was 100% throughout. Further, the peak concentration (Cmax) (usually the highest concentration seen after dosing) in [11] turned out to be 11100 ng/mL. In addition, the time to peak (Tmax) (usually the time from dosing to the highest level) in data set [13] is 2 h. Also, the Vd in [14] is 3.2 L/kg.

In the case of `Cl.NC[C@H]1OB(O)c2c(OCCO)ccc(Cl)c21`, the Activity is 6.4 log10CFU in [15]; “Dose-dependent effect” in data set [17]; 4.6 log10CFU in [20]; 4.3 log10CFU in data set [22]; 6 log10CFU in [26]; 4.7 log10CFU in data set [29]. The Activity in data set [30] is listed as 4.4 log10CFU. In the data set with Mus musculus [16], this molecule showed an AUC/dose of 2.94 µg·h/mL. For the same molecule, the Tmax in data set [18] is 54 min. Moreover, the values for the MTD in data set [19] and in data set [24] were 100 mg/kg and 300 mg/kg, respectively. The same molecule gave an exposure AUC(0-t) at 24 h in data set [21] of 88200 ng·h/mL. Further, the IC50 (usually the concentration that inhibits the measured activity by half) in data set [23] was 132 µM. Also, the Vd in data set [25] came to 2.3 L/kg. In addition, the AUC(0-inf) in data set [27] turned out to be 11100 ng·h/mL. The bioavailability (usually the share of a dose that reaches the circulation, judged against a reference dose that is usually intravenous) in [28] came to 100%. The Cmax in data set [31] was 17800 ng/mL.
